# Measured values from different studies.
# Target: Platelet-derived growth factor receptor beta (PDGFRB, Homo sapiens, UniProt P09619)
Compound,effect on,technique,tested at,remaining binding
CS(=O)(=O)NCC[C@H](NC(=O)c1cncc2c1cnn2-c1ccc(F)cc1)c1ccnc(S(C)(=O)=O)c1,cell-free assay,competition with immobilised ligand,1 µM,100%
O=C(c1ccc(Nc2nccc(-c3cc4ccccc4s3)n2)cc1)N1CCC(N2CCCC2)CC1,binding,competition with immobilised ligand,1 µM,11%
CNC(=O)[C@@H]1CC[C@@H](n2c(-c3ccc4cnccc4c3)nc3ccc(C(=O)NCc4cccc(C(N)=O)c4)cc32)C1,binding,competition with immobilised ligand,1 µM,100%
COCCOc1nc(-c2ccc(Cl)nc2)nc2c1CN(C(=O)c1ncn3ccccc13)CC2,cell-free assay,competition with immobilised ligand,0.1 µM,100%
CC1CCCN1c1nccc(-c2cnn3ncccc23)n1 (stereo not shown),binding,,1 µM,100%
CC(=O)C1=C(C)N(c2cccc(C(F)(F)F)c2)C(=O)N[C@@H]1c1ccc(C#N)nc1,cell-free assay,competition with immobilised ligand,1 µM,94%
O=C(NCCCN1CCOCC1)c1ccc(Nc2ncc(Cl)c(-c3ccc(Cl)s3)n2)cc1,binding,competition with immobilised ligand,1 µM,0.05%
COc1ncc2cc3ccccc3nc2c1C#N,cell-free assay,competition with immobilised ligand,5 µM,97%
COc1cnc(Nc2cccc(S(N)(=O)=O)c2)nc1N1CCN(c2ccccc2)CC1,binding,competition with immobilised ligand,1 µM,87%
CC(=O)N1CCC(c2ccc(C(=O)NC(=N)N)cc2C(F)(F)F)CC1,cell-free assay,competition with immobilised ligand,1 µM,100%
C[C@@H]1CN(c2ccc3ncc(-c4ccc5[nH]nc(C6CC6)c5c4)n3n2)C[C@H](C)O1,binding,competition with immobilised ligand,50 nM,87%
O=C(Nc1cnc(Oc2ccc(F)cc2)nc1)N1CCc2ncccc2[C@@H]1c1ccc(F)cc1,cell-free assay,competition with immobilised ligand,1 µM,100%
COc1ccnn2ncc(-c3ccnc(N(C)C)n3)c12,binding,,1 µM,100%
O=C(NCCCN1CCOCC1)c1ccc(Nc2nccc(-c3cc4ccccc4s3)n2)cc1,binding,competition with immobilised ligand,1 µM,13%
C=CC(=O)N1CCC(C(=O)NCC(=O)N2CCN(c3nc(-c4cnc(N)nc4C(F)F)nc(N4CCOCC4)n3)CC2)CC1,binding,competition with immobilised ligand,1 µM,100%
CN(CCCC(F)(F)F)c1nccc(-c2cnn3ncccc23)n1,binding,,1 µM,95%
CNC(=O)Nc1ccc2c(c1)[C@@]1(CC2)OC(=O)N(CC(=O)N(Cc2ccc(F)cc2)[C@@H](C)C(F)(F)F)C1=O,cell-free assay,competition with immobilised ligand,1 µM,87%
Cc1cnn2ncc(-c3ccnc(N(C)C)n3)c2c1,binding,,1 µM,100%
C[C@@H](c1ccc(-n2cnc3c(N)ncnc32)cc1)N1CCc2nn(C)c(Cc3ccccc3)c2C1=O,binding,competition with immobilised ligand,0.1 µM,17%
N[C@@H]1CCN(c2nccc(-c3cnn4ncccc34)n2)C1,binding,,1 µM,100%
c1cncc(-c2cccc(Nc3nccc(NC4CCCCC4)n3)c2)c1,binding,competition with immobilised ligand,10 µM,0%
Cc1nccc(COC(=O)N2C[C@@H]3[C@@H](CNC(=O)c4ccc5[nH]nnc5c4)[C@@H]3C2)n1,cell-free assay,competition with immobilised ligand,1 µM,84%
CN(C)c1nccc(-c2cnc3ncccn23)n1,binding,,1 µM,90%
C[C@@H]1CN(c2cc(-c3n[nH]c4ccc(OC5(C)CC5)cc34)ncn2)C[C@H](C)O1,cell-free assay,competition with immobilised ligand,0.1 µM,73%
O=C(NCC1CCOCC1)c1n[nH]cc1NC(=O)c1c(F)cccc1F,binding,competition with immobilised ligand,1 µM,99%
